Bioassay records as filed in PubChem.
CHOP inhibitor = inhibitors of CHOP promoter induction, primary screen, cell-based, unfolded protein response, luciferase reporter | CHO-K1 CHOP-promoter luciferase, tunicamycin-induced, 15-18 h | inhibition, % at 10 µM | actives 3.8% (n = 220,000);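 active = compounds that reduced the stress-induced luciferase reporter signal by more than about 70% of percent inhibition, limit read from the data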;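 note: 0% = tunicamycin plus vehicle and 100% = wells without tunicamycin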
Hsp70 act = Hsp70 transcriptional activators, primary screen, cell-based, HeLa, Hsp70 promoter luciferase, luminescence, 10 µM | HeLa Hsp70 promoter luciferase reporter; scaled: vehicle 0, proteasome-inhibitor control 100% | activation, % at 10 µM | actives 0.04% (n = 200,000) | AID 1203, 2008;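 active = activation above the mean across all tested compounds plus 3 SD, cutoff set per campaign, cut at about 5.5% in these data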;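 note: 100% = MG132 at 30 µM as the positive control and 0% = DMSO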
Mdm2 ligase inh = MDM2-luciferase reporter signal enhancers, primary screen, MDM2 E3 ligase inhibitor project, cell-based, luminescence, 1536-well; E3 ubiquitin-protein ligase Mdm2 (Homo sapiens), Q00987; cell-based MDM2 ubiquitination luciferase reporter, 2 h; 0 = plate control, 100 = twice control, blank-subtracted; signal enhancement, % at 5 µM; actives 0.11% (n = 210,000); AID 1230, 2008;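 active = signal enhancement of 30% or more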;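 note: luminescence tracks abundance of the self-degrading MDM2-luciferase fusion protein; higher signal means inhibition of MDM2 E3 ligase activity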
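Material: Stable MDM2–luciferase fusion reporter cells | Amount: 2000 cells seeded into each well | Dosing: One concentration, 5 µM, with 0.2% DMSO | Incubation: 4 h cell settling then 2 h compound exposure, 37 °C | Measured by: Luciferase luminescence | Read-out basis: % enhancement relative to plate controls after blank subtraction | Benchmarks: Control and blank well means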
S1P3 antag = S1P3 receptor antagonists, primary screen, cell-based | Sphingosine 1-phosphate receptor 3 (Homo sapiens), Q99500 | CHO S1P3 NFAT-BLA reporter, FRET fluorescence, antagonist mode | inhibition, % at 4.98 µM | actives 0.27% (n = 170,000) | AID 485, 2006;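 active = inhibition above the plate cutoff, the mean inhibition of test wells on that plate plus 3 SD, cut at about 28% in these data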;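 note: cells challenged with S1P at its EC80 of 0.8 µM; blue over green emission ratio from cleaved BLA substrate after 4 h stimulation; 0% = S1P-stimulated wells and 100% = unstimulated DMSO-only wells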
Target sequence (Q99500 whole entry, looked up): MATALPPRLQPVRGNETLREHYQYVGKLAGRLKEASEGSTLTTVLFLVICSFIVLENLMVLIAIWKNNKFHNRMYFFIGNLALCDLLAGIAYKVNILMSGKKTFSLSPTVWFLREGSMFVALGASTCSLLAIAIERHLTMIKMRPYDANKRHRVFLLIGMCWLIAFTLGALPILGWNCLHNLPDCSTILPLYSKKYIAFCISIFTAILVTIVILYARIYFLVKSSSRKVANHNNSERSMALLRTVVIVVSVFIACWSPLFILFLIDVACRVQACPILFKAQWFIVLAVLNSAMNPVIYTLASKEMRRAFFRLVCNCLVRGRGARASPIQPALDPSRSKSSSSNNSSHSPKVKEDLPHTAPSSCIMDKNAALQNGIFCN
The depositor's hits bear a star; x = no result shown. Rows were chosen to be rich in hits. Some 4% of all compounds tested hit in one or more screens of this group.

SMILES	CHOP inhibitor	Hsp70 act	Mdm2 ligase inh	S1P3 antag
CCOC(=O)CNC1CC(=O)N(c2cccc(Cl)c2)C1=O (stereo unspecified)	45	0	-6	x
COc1cccc(/C=C/C(=O)OCC(=O)N2c3ccccc3NC(=O)C2(C)C)c1	21	0	-4	-6
CCn1c(=O)c(C(=O)Nc2ccccn2)c(O)c2ccccc21	81*	0	-2	-5
CCOc1ccc(NC(=O)c2ccc(NC(=S)NC3CCCCC3)cc2)cc1	55	0	-21	8
COC(=O)Nc1csc2c1NC(=O)CCCC2	-9	x	-2	3
CCOC(=O)c1cc2c(nc1C)-c1cc(Cl)cc(Cl)c1OC2O (stereo unspecified)	89*	0	9	-9
Brc1ccc(N=C(c2ccccc2)c2ccncc2)cc1	-1	0	7	6
CCC12CN3CCN(CC(C3)/C1=N\NC(=O)c1ccc(C(C)(C)C)cc1)C2	8	0	7	2
CCOC(=O)c1cnc2ccc(OCC)cc2c1NCc1ccccc1OC	82*	0	-16	0
O=C(Nc1ncn[nH]1)c1ccc(S(=O)(=O)N2CCOCC2)cc1	13	0	-6	-22
COc1ccc(-c2cc3c(nn2)-c2ccccc2C3=O)cc1	78*	0	3	-15
CC(C)(C)NC(=S)Nc1ccc(Br)cc1	24	0	-14	x
CCOC1(OCC)C(c2ccc(N)cc2)C(C#N)(C#N)C1(OCC)OCC (stereo unspecified)	88*	0	-28	x
CC1Cc2nc(SCC(=O)OCc3ccccc3)n(C)c(=O)c2S1 (stereo unspecified)	-6	0	-30	-17
COc1ccc(Cn2nnnc2C(c2cc(OC)ccc2OC)N2CCC(C(N)=O)CC2)cc1 (stereo unspecified)	21	0	-26	-33
C=CCOc1ccccc1CNc1ccccc1C	70*	0	7	3
OC(CN1C2=NCCN2c2ccccc21)c1ccccc1 (stereo unspecified)	-18	0	2	-5
Cc1ccc(CNC(=O)CSc2nc(N3CCCCC3)nc(N3CCCCC3)n2)cc1	71*	0	-2	31
CCOC(=O)c1c(NC(=O)CN2CCCCC2)sc2c1CCN(C(=O)OCC)C2	81*	0	-8	9
c1ccc(-c2csc3ncnc(NCc4ccccn4)c23)cc1	42	x	-16	4
Cc1ccc(-c2nc(CSCC(=O)NCCN3CCN(Cc4ccccc4)CC3)c(C)o2)cc1	75*	0	-23	-3
Cc1ccc2oc(-c3ccc(NC(=O)CC(C)C)cc3)nc2c1	-4	0	-8	54*
O=[N+]([O-])c1ccc(CSc2ncnc3ccccc23)cc1	27	0	-5	-8
Nc1nc(SCC(=O)c2cccs2)n[nH]1	1	0	-10	7
COc1ccc(C2c3ccc(O)cc3Oc3ncn4nc(-c5ccco5)nc4c32)cc1OC (stereo unspecified)	-1	x	-6	2
SMILES	CHOP inhibitor	Hsp70 act	Mdm2 ligase inh	S1P3 antag
N#Cc1ccc(NC(=O)COC(=O)CCNS(=O)(=O)c2ccccc2)cc1	19	0	1	-1
CCOc1nc(-c2ccccc2Cl)ccc1C#N	71*	0	-6	x
COc1cc(CNc2nc(C)c([N+](=O)[O-])c(C)c2C#N)cc(OC)c1OC	79*	0	-15	-5
N#C/C(=C\c1ccc(F)cc1F)S(=O)(=O)c1ccccn1	14	x	-16	-2
Cn1c(O)c(/C=C2\C=Nc3ccccc32)sc1=Nc1ccc(C(=O)O)cc1	16	x	-7	8
CC(=O)C1=C(O)CC(C)(C)CC1=NCc1nc2ccccc2[nH]1	-9	0	-1	-11
O=C1Nc2cc(Cl)ccc2C1(N1CCNCC1)C(F)(F)F (stereo unspecified)	80*	0	-15	4
CC(=O)Oc1ccc(C(=O)O)c(OC(C)=O)c1	-4	x	-25	-3
CCn1c(=O)c(C(=O)NNS(=O)(=O)c2ccc(C)cc2)c(O)c2ccccc21	64	0	-11	-1
O=[N+]([O-])c1ccc(CN2C=NS(=O)(=O)c3ccccc32)cc1	-2	0	-45	0
Cc1ccc(N=Nc2c(N)nn3c(N)c(C#N)c(C)nc23)cc1	73*	0	-8	-19
COc1ccc(C2C(C(=O)N3CCCCC3)CCC(=O)N2c2cc(OC)c(OC)c(OC)c2)cc1 (stereo unspecified)	-14	0	38*	x
O=C1Nc2ccc(Cl)cc2[C@@](C#CC2CC2)(C(F)(F)F)O1	102*	0	x	-7
O=C1/C(=C/c2ccccc2[N+](=O)[O-])COc2ccccc21	95*	2	x	17
N#C/C(=C\c1cn(Cc2ccccc2)c2ccccc12)C(=O)NCc1ccco1	56	0	-5	-9
Cc1ccc(NC2=C/C(=N/S(=O)(=O)c3cccs3)c3ccccc3C2=O)cc1	98*	0	-6	-5
COc1ccc2cc(C(c3nnnn3CCc3ccccc3)N3CCCC(C)C3)c(=O)[nH]c2c1 (stereo unspecified)	87*	0	-13	7
CCn1c(SCC(=O)Nc2cc(C)on2)nnc1-c1ccc(OC)cc1	21	0	8	-5
CC1CCN(S(=O)(=O)c2cccc(C(=O)NCc3cccs3)c2)CC1	73*	-1	-6	-37
CS(=O)(=O)N(CC(=O)N1CCN(c2ccccc2)CC1)c1ccc(Cl)c(C(F)(F)F)c1	76*	0	-11	x
CCC(C)OC(=O)C1=C(C)NC(=O)CC1c1ccccc1OC (stereo unspecified)	17	0	0	14
O=[N+]([O-])c1ccc(S(=O)(=O)Nc2ccc(-c3csc(-c4ccccc4)n3)cc2)cc1	19	0	-8	x
CCN1CCN(C(=O)c2ccc(OC)c(S(=O)(=O)Nc3ccc(C)cc3)c2)CC1	3	0	-12	-14
CC(=O)c1cccc(NS(=O)(=O)c2ccc(N/C=C/C(=O)c3ccc(F)cc3)cc2)c1	83*	0	-17	7
COc1ccc(-n2cnc3cc(NS(=O)(=O)c4ccc(C)cc4)ccc32)cc1	7	0	0	x
O=C1c2ccccc2C(Nc2ccc(F)cc2F)N1CCN1CCOCC1 (stereo unspecified)	28	0	-14	-15
Cc1ccc(Cn2ccc(NC(=O)c3cc(-c4cccs4)on3)n2)cc1	47	0	-17	-8
COC(=O)c1sc(NC(=O)c2cc(-c3ccccc3)nc3ccccc23)c(C#N)c1C	75*	0	-1	x
Oc1c(C(c2cccs2)N2CCN(c3ccccc3)CC2)ccc2cccnc12 (stereo unspecified)	99*	1	-8	x
